Laboratory results: ChEMBL document CHEMBL5236592, “Induction of Ferroptosis in Glioblastoma and Ovarian Cancers by a New Pyrrole Tubulin Assembly Inhibitor” (J Med Chem, 2022)
Calls of active or inactive are those of the source.

Legend:
Assay type in all cases: functional, organism-based
Details in all cases: time 40.0 day
U-87MG ATCC [1] = test: Antitumor activity against human U-87 MG cells xenografted in BALB/C nu/nu mouse assessed as reduction in tumor growth at 25 mg/kg, ip administered every 2 days for 40 days
How it was run: (§1)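 Female BALB/c nu/nu mice, 10 weeks old, 4 per group. Received subcutaneous U-87 MG or SKOV-3 cells (1 × 10^8 cells/mL, harvested in log phase). Dosed ip with 100 μL at 25 mg/kg every 2 days; controls got 100 μL saline on the same schedule. Sacrificed at 40 days; tumors weighed, volume = ab²/2. Tumor sections (6 μm, paraffin) stained by immunofluorescence for Ki67 or CD31 with Alexa Fluor 488 secondary.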

SK-OV-3 [2] = test: Antitumor activity against human SK-OV-3 cells xenografted in BALB/C nu/nu mouse assessed as reduction in tumor growth at 25 mg/kg, ip administered every 2 days for 40 days; how it was run: as §1
SK-OV-3 [3] = test: Induction of ferroptosis-mediated antitumor activity against human SK-OV-3 cells xenografted in BALB/C nu/nu mouse assessed as reduction in ATP level in tumor at 25 mg/kg, ip administered every 2 days for 40 days by biochemical analysis
How it was run: (§2)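 U-87 MG or SKOV-3 sc xenografts (1 × 10^8 cells/mL) in female BALB/c nu/nu mice, 4 per group. Given 25 mg/kg ip in 100 μL every 2 days, or saline. Tumors harvested on day 40 and assayed for LPO, MDA, lactic acid, total glutathione (GSH + GSSG), ATP and Fe2+.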

U-87MG ATCC [4] = test: Induction of ferroptosis-mediated antitumor activity against human U-87 MG cells xenografted in BALB/C nu/nu mouse assessed as reduction in total glutathione level in tumor at 25 mg/kg, ip administered every 2 days for 40 days by biochemical analysis; how it was run: as §2
Mus musculus [5] = test: Upregulation of Gls2 mRNA expression in tumor of BALB/C nu/nu mouse xenografted with human U-87 MG cells at 25 mg/kg, ip administered every 2 days for 40 days by qPCR analysis
How it was run: (§3)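 Female BALB/c nu/nu mice, 10 weeks old, 4 per group. Inoculated s.c. with 1 × 10^8 cells/mL of log-phase U-87 MG or SKOV-3 cells. Dosed i.p. with 100 μL at 25 mg/kg every 2 days; controls got 100 μL saline. Tumors harvested on day 40. RNA extracted from about 20 mg of tissue. qPCR panel of 69 genes, 40 cycles (94 °C 20 s, 60 °C 34 s). Analysed by 2–ΔΔCt; fold ≥1.5 taken as increased.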

Mus musculus [6] = test: Upregulation of Lpcat3 mRNA expression in tumor of BALB/C nu/nu mouse xenografted with human U-87 MG cells at 25 mg/kg, ip administered every 2 days for 40 days by qPCR analysis; how it was run: as §3
Mus musculus [7] = test: Upregulation of Alfm1 mRNA expression in tumor of BALB/C nu/nu mouse xenografted with human U-87 MG cells at 25 mg/kg, ip administered every 2 days for 40 days by qPCR analysis
How it was run: (§4)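 Female BALB/c nu/nu mice bearing sc U-87 MG or SKOV-3 xenografts were dosed ip at 25 mg/kg (100 μL) every 2 days, or given saline, and tumors were taken at day 40. RNA was extracted from about 20 mg of tissue. qPCR ran 40 cycles (95 °C 15 min; 94 °C 20 s; 60 °C 34 s) on a 69-gene panel. Fold change was by 2^–ΔΔCt, with ≥1.5 counted as increased.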

Mus musculus [8] = test: Upregulation of Hspb5 mRNA expression in tumor of BALB/C nu/nu mouse xenografted with human U-87 MG cells at 25 mg/kg, ip administered every 2 days for 40 days by qPCR analysis; how it was run: as §3
Mus musculus [9] = test: Upregulation of FTL mRNA expression in tumor of BALB/C nu/nu mouse xenografted with human U-87 MG cells at 25 mg/kg, ip administered every 2 days for 40 days by qPCR analysis; how it was run: as §4
Mus musculus [10] = test: Upregulation of Ireb2 mRNA expression in tumor of BALB/C nu/nu mouse xenografted with human U-87 MG cells at 25 mg/kg, ip administered every 2 days for 40 days by qPCR analysis; how it was run: as §3
Mus musculus [11] = test: Upregulation of Cbs mRNA expression in tumor of BALB/C nu/nu mouse xenografted with human SK-OV-3 cells at 25 mg/kg, ip administered every 2 days for 40 days by qPCR analysis; how it was run: as §4
Mus musculus [12] = test: Upregulation of ALOX5 mRNA expression in tumor of BALB/C nu/nu mouse xenografted with human SK-OV-3 cells at 25 mg/kg, ip administered every 2 days for 40 days by qPCR analysis; how it was run: as §4
Mus musculus [13] = test: Upregulation of Ptgs2 mRNA expression in tumor of BALB/C nu/nu mouse xenografted with human SK-OV-3 cells at 25 mg/kg, ip administered every 2 days for 40 days by qPCR analysis; how it was run: as §3
Mus musculus [14] = test: Upregulation of Rpl8 mRNA expression in tumor of BALB/C nu/nu mouse xenografted with human SK-OV-3 cells at 25 mg/kg, ip administered every 2 days for 40 days by qPCR analysis; how it was run: as §3
Mus musculus [15] = test: Upregulation of Dpp4 mRNA expression in tumor of BALB/C nu/nu mouse xenografted with human SK-OV-3 cells at 25 mg/kg, ip administered every 2 days for 40 days by qPCR analysis; how it was run: as §4
Mus musculus [16] = test: Upregulation of Chac1 mRNA expression in tumor of BALB/C nu/nu mouse xenografted with human SK-OV-3 cells at 25 mg/kg, ip administered every 2 days for 40 days by qPCR analysis; how it was run: as §4
Mus musculus [17] = test: Upregulation of Gclm mRNA expression in tumor of BALB/C nu/nu mouse xenografted with human SK-OV-3 cells at 25 mg/kg, ip administered every 2 days for 40 days by qPCR analysis; how it was run: as §4
Mus musculus [18] = test: Upregulation of Nf22l2 mRNA expression in tumor of BALB/C nu/nu mouse xenografted with human SK-OV-3 cells at 25 mg/kg, ip administered every 2 days for 40 days by qPCR analysis; how it was run: as §3
Mus musculus [19] = test: Upregulation of Hspb5 mRNA expression in tumor of BALB/C nu/nu mouse xenografted with human SK-OV-3 cells at 25 mg/kg, ip administered every 2 days for 40 days by qPCR analysis; how it was run: as §3
U-87MG ATCC [20] = test: Antitumor activity against human U-87 MG cells xenografted in BALB/C nu/nu mouse assessed as reduction in CD31 expression in tumor at 25 mg/kg, ip administered every 2 days for 40 days by immunofluoresence staining based assay; how it was run: as §1
SK-OV-3 [21] = test: Antitumor activity against human SK-OV-3 cells xenografted in BALB/C nu/nu mouse assessed as reduction in CD31 expression in tumor at 25 mg/kg, ip administered every 2 days for 40 days by immunofluoresence staining based assay; how it was run: as §1

Measured: Activity

COc1cc(C(=O)c2cn(-c3ncccn3)cc2-c2ccco2)cc(OC)c1OC
active: U-87MG ATCC [1] | SK-OV-3 [2] | SK-OV-3 [3] | U-87MG ATCC [4] | Mus musculus [5] | Mus musculus [6] | Mus musculus [7] | Mus musculus [8] | Mus musculus [9] | Mus musculus [10] | Mus musculus [11] | Mus musculus [12] | Mus musculus [13] | Mus musculus [14] | Mus musculus [15] | Mus musculus [16] | Mus musculus [17] | Mus musculus [18] | Mus musculus [19] | U-87MG ATCC [20] | SK-OV-3 [21]
